molecular target: T1, UniProt Q924H8; conditions: stereoisomer not certain
T1 sequence (whole entry): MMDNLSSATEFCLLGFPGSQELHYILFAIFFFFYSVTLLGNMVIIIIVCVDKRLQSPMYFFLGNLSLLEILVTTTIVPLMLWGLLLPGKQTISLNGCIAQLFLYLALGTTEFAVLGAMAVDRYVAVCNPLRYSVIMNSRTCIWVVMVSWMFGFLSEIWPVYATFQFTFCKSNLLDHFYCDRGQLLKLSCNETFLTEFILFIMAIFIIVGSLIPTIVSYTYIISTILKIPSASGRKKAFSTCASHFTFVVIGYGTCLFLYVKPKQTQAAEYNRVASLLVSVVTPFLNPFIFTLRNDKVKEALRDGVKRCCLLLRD
How it was run: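 Transient luciferase assays in mammalian cell lines were common, though methods varied by source. The values come from published papers and their supplementary material, with extra details from the original authors when needed. Responsive refers to a measured signal the original authors judged statistically different from baseline, and non-responsive (inactive) to the remainder.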
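Also: active if original authors judged signal statistically different from baseline.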

Odorant receptor agonist call, inactive:
CCN(CC)CC, CCOC(=O)CC(C)C, CCc1nccnc1CC, COC(OC)c1ccccc1, C=CC(C)=CCC=C(C)CCC=C(C)C, CCCCCCCOC(=O)C(C)C, CSSCc1ccco1, Cc1ccc(C(C)C)cc1, CC(CC=O)CCCC(C)(C)O (stereo unspecified), CCCCCCC=CC=O, COc1nccnc1C(C)C, CCC(C)O (stereo unspecified), CCCO, CC1CCC(C(C)C)C(=O)C1 (stereo unspecified), CC(=O)OCCc1ccccc1, CC(C)=CCCC(C)=CCOC(=O)C(C)C, C=CC(=C)CCC=C(C)C, CCCC=O, CCc1ccc(O)cc1, CCCCCCCCOC=O, O=C(O)C1CCC1, CNc1ccccc1C(=O)OC, CCC=CCCCCC=O, CCC=CCCC=CC=O, CC(=O)OCc1ccc2c(c1)OCO2, C1CCOC1, OCC=Cc1ccccc1, CCSSCC, CCCCCC(C)O (stereo unspecified), CCCCCC(C=O)=Cc1ccccc1, OCCc1ccccc1, CC(=O)C=CC1=C(C)CCCC1(C)C, C=C(C)C1CCC(C)C(O)C1 (stereo unspecified), CCCCCOC(=O)CCC, Cc1occc1SSc1ccoc1C, CCCCCC(=Cc1ccccc1)C(OC)OC

Reference: the M2OR odorant receptor database
